# Results collected from several papers.
SMILES,host,medium,route,dose,notes,Tmax [h]
CC(C)n1cc(C#N)c2cc(-n3cc(C(=O)O)cn3)ccc21,human,plasma,oral,25 mg,"single dose, fasted, healthy volunteers",2.3
CS(=O)(=O)CCC#N,human,plasma,oral,1000 mg,"single dose, fasted",1.5
CCCOc1ccc([C@H]2CNC(=O)N2c2ccc3[nH]cnc3c2)cc1,human,plasma,oral,200 mg,"single dose, fed, healthy volunteers",2
C=CC(=O)N(C)CCOc1c(N)ncnc1-c1cc(F)cc(NC(=O)c2ccc(C3CC3)cc2F)c1C,human,blood,oral,200 mg,"single dose, healthy volunteers",1.25
CCc1nc(C(N)=O)c(Nc2ccc(N3CCC(N4CCN(C)CC4)CC3)c(OC)c2)nc1NC1CCOCC1,human,plasma,oral,40 mg,"multiple doses, patients",4.01
C[C@@H](Nc1cc(F)cc(F)c1)c1cc(C(=O)N(C)C)cc2c(=O)cc(N3CCOCC3)oc12,human,plasma,oral,60 mg,"single dose, patients",1.27
C#C[C@]1(COP(=O)(O)OP(=O)(O)OP(=O)(O)O)O[C@@H](n2cnc3c(N)nc(F)nc32)C[C@@H]1O,human,plasma,oral,100 mg,single dose,24
NS(=O)(=O)NCCNc1nonc1C(=NO)Nc1ccc(F)c(Br)c1,human,plasma,oral,300 mg,"multiple doses, twice daily, steady state, patients",2
CCc1nc2c(C)cc(N3CCN(CC(=O)N4CC(O)C4)CC3)cn2c1N(C)c1nc(-c2ccc(F)cc2)c(C#N)s1,human,plasma,oral,150 mg,"fed, healthy volunteers",1
C=CC(=O)N1CCC(Oc2cc3c(Nc4ccc(Cl)c(Cl)c4F)ncnc3cc2OC)CC1,human,plasma,oral,16 mg,"single dose, fed",3.01
C[C@@H](c1ccc2nccn2c1)n1nnc2ncc(-c3cnn(C)c3)nc21,human,plasma,oral,200 mg,,2.5
COc1cc(N2CCC(N3CCN(C)CC3)CC2)ccc1Nc1ncnc(Nc2ccccc2S(=O)(=O)C(C)C)n1,human,plasma,oral,25 mg,"multiple doses, patients",2.48
Cn1cc(-c2ccc(S(=O)(=O)[C@@H]3C[C@@H](C(=O)NC4(C#N)CC4)N(C(=O)C4(C(F)(F)F)CC4)C3)c(C(F)(F)F)c2)cn1,human,plasma,oral,1 mg,"single dose, fasted, healthy volunteers",4
CC(C)(Sc1ccncc1-c1ccc(C#N)c2ccccc12)C(=O)O,male human,plasma,oral,40 mg,"single dose, fasted, healthy volunteers",0.75
COc1ccc([C@@H]2CN(C(=O)[C@@H](O)CO)C[C@@]2(C)[C@@H](C)O)cc1OC1CN(c2ccc(C)cn2)C1,human,plasma,oral,40 mg,"single dose, healthy volunteers",3.88
CC(C)(O)c1ccccc1-c1ccc2[nH]c(/C=C/c3ccc(C(F)(F)F)cc3)nc2c1,male human,plasma,oral,60 mg,"single dose, fasted",3.98
CO[C@H]1/C=C\C=C(/C)C(=O)NC2=CC(=O)C(NCCN(C)C)=C(C[C@@H](C)C[C@H](OC)[C@H](O)[C@@H](C)/C=C(\C)[C@@H]1OC(N)=O)C2=O,human,plasma,intravenous,27 mg/m²,"patients, infusion",0.9
O=C(Nc1c(Cl)cncc1Cl)c1ccc(OC(F)F)c(OCC2CC2)c1,human,plasma,oral,0.25 mg,single dose,0.75
CO[C@@H]1[C@H](OC(=O)N2CC(CCN3CCOCC3)C2)CC[C@]2(CO2)[C@H]1[C@@]1(C)O[C@@H]1CC=C(C)C,human,plasma,subcutaneous,2.4 mg,"single dose, healthy volunteers",0.25
Nc1cc(C(F)(F)F)c(-c2cc(N3CCOCC3)nc(N3CCOCC3)n2)cn1,human,plasma,oral,100 mg/day,patients,1.5
Oc1cc(O)c2c(c1)O[C@@H](c1ccc(O)c(O)c1)[C@@H](O)C2,human,plasma,oral,10 mg,single dose,1
